# From PubChem
# FN deposit inh – inhibitors of fibronectin matrix deposition, primary screen, AH1F cells, Alexa488-fibronectin fluorescence, plate reader; hit rate 0.086% among 350,000; inhibition, % at 12.6 µM; AH1F fibroblasts, overnight;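 active means mean inhibition across replicates of 30% or more, regardless of how many single replicates reach that level; inconclusive means mean under 30% yet at least half of replicates reach 30%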;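 further: positive control wells lacked labelled fibronectin entirely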
#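 Schedule: 1 h cell adhesion before compound, then overnight fibronectin incubation; test system: AH1F fibroblast monolayer depositing Alexa488-labelled fibronectin into matrix; quantity: 10000 AH1F cells per well; probe or stimulus: fluorescent fibronectin at 24 nM final; signal: fluorescence, ex 485 nm, em 525 nm; evaluation: percent inhibition as loss of matrix-bound fibronectin fluorescence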
# aSyn 5UTR inh – MLPCN primary screen, SNCA 5' untranslated region | AID 1813, 2009 | alpha-synuclein 5'UTR reporter, inhibitor activity | inhibition, % (tested at 7.5 µM) | hit rate 0.82% among 300,000; in the data active means inhibition above about 60%; inconclusive means no clear call, values can overlap the other calls;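 further: H4 neuroglioblastoma cells stably carrying SNCA 5'UTR luciferase fusion; 0% = DMSO wells and 100% = positive control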
# Shn3 3UTR inh – reduction of Shn3 3'UTR firefly luciferase signal, primary screen, Schnurri-3 inhibitor project, cell-based, Clone20 osteoblasts, set 2; Clone20 osteoblast Shn3 3'UTR firefly luciferase, 24 h; inhibition, % at 12.5 µM; hit rate 0.52% among 360,000; AID 588674, 2011;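 active means mean inhibition of at least 75% with every replicate also reaching 75%; inconclusive means mean inhibition at least 75% but some replicate below; inactive means mean inhibition below 75%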;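 further: 0% = median of neutral control wells and 100% = pilot-screen positive control compound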
# PAX8 inh HTS – inhibitors of PAX8-driven TPO luciferase reporter, primary screen, RMG-I cells, single concentration; SteadyGlo, 24 h; inhibition, % at 12.6 µM; hit rate 1.2% among 360,000; AID 652154, 2013;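 active means mean replicate inhibition at least 60% with every replicate also reaching 60%; inconclusive means only one of the two criteria is met; inactive means mean below 60% and not all replicates reaching 60%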;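 further: luciferase light reporting Pax8 driven TPO promoter activity; plate controls were median of neutral control wells for no effect and mitoxantrone controls for full effect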
# LMP1 NFkB inh – EBV LMP1-driven NF-kappaB luciferase reporter inhibitors, primary screen, cell-based, luminescence, single point; LMP1-induced NF-kappaB luciferase reporter cells; hit rate 0.69% among 350,000; inhibition, % at 12.5 µM; in the data active means inhibition above about 41%; inconclusive means no clear call, values can overlap the other calls;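 further: 0% = neutral control wells and 100% = reference inhibitor control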
# EWS-Fli block – EWS/Fli-driven NR0B1 reporter inhibitors, primary screen, A673 cells, NR0B1 luciferase, luminescence, MLPCN library; viability-normalised; inhibition, % at 12.6 µM; hit rate 0.67% among 350,000;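 active means mean inhibition of at least 50% after viability correction, with every replicate also passing that limit; inconclusive means mean reaches 50% but only one of two replicates passes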;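 further: firefly luciferase signal divided by Alamar Blue viability fluorescence both relative to DMSO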
# Starred values were filed as active, the others as inactive; ? = inconclusive; . = no result given; ! = a repeat was not active. Sampled rows, rich in hits. Any-hit rate of the full collection: about 2.1%.
SMILES,FN deposit inh,aSyn 5UTR inh,Shn3 3UTR inh,PAX8 inh HTS,LMP1 NFkB inh,EWS-Fli block
Cc1cc(C(=O)OCC(=O)NCc2ccco2)c(C)n1-c1ccc(F)cc1,.,80*,42,.,13,.
Cc1ccc(OCC(=O)N/N=C\c2cn(Cc3ccccc3)c3ccccc23)cc1C,3,76*,25,12,-6,.
Cc1ccc(S(=O)(=O)N(C)C[C@@H]2OCCCC[C@H](C)Oc3ccc(NS(=O)(=O)c4ccc(F)cc4)cc3C(=O)N([C@@H](C)CO)C[C@@H]2C)cc1,-1,.,.,58,.,-2
C[C@@H]1CN([C@H](C)CO)C(=O)c2cc(C3=CCCC3)cnc2O[C@@H]1CN(C)Cc1cccc(F)c1,.,.,.,4,.,5
COc1ccc2c3c(n(C)c2c1)[C@H](CO)N(C(=O)Cc1ccccn1)CC31CCN(C)CC1,6,.,.,.,.,2
COc1ccc(S(=O)(=O)Nc2ccc3c(c2)C(=O)N([C@@H](C)CO)C[C@H](C)[C@H](CN(C)C(=O)c2ccccc2)OCCCC[C@@H](C)O3)cc1,-3,.,.,2,.,0
CN[C@H]1CCc2cc(OC)c(OC)c(OC)c2-c2ccc(N(C)CC(OC)OC)c(=O)cc21,1,70*,19,?,1,43
COc1ccc(C(=O)NCc2ccc3c(c2)cc(C)n3C)cc1OC,14,27,-17,9,4,-22
COC1=CC(=O)c2ccccc2C1=O,.,.,36,.,-10,.
CCN1CCN(Cc2ccc(NC(=O)c3ccc(C)c(NC(=O)N4CCNC4=O)c3)cc2C(F)(F)F)CC1,7,66*!,7,-17,47*!,-3
CO[C@@H]1CN(C)C(=O)c2ccc(NC(=O)C3CCCCC3)cc2OC[C@@H](C)N(Cc2nccs2)C[C@H]1C,-6,.,.,6,.,8
O=C(CN1CCOCC1)N[C@H]1CC[C@H](CCNC(=O)C2CCCC2)O[C@H]1CO,0,.,.,-3,.,7
C[C@@H]1CN([C@@H](C)CO)C(=O)Cc2cc(NC(=O)Nc3ccc(C(F)(F)F)cc3)ccc2O[C@H]1CN(C)Cc1ccc(C(F)(F)F)cc1,.,.,.,64*,.,9
O=C(Nc1ccccc1)N1N=C(c2ccc(F)cc2)CC1c1ccc(F)cc1 (stereo unspecified),2,-12,2,82*,-6,-11
C[n+]1cn(CC(O)COCc2ccccc2)c2ccccc21 (stereo unspecified),3,17,-13,.,7,.
CNC[C@H]1Oc2ccc(NC(=O)Nc3c(C)noc3C)cc2C(=O)N([C@@H](C)CO)C[C@@H]1C,-2,.,.,-6,.,-5
FC(F)(F)c1cc(CCN2CCNC[C@@H]2CC2CCCCC2)cc(C(F)(F)F)c1,-4,.,3,11,-7,55*
CCOC(=O)C1CCCN(C(=O)Cn2cnc3sc(C)c(S(=O)(=O)N4CCOCC4)c3c2=O)C1 (stereo unspecified),-9,-25,7,15,-8,2
C[C@H](CO)N1C[C@H](C)[C@@H](CN(C)S(=O)(=O)c2cn(C)cn2)Oc2ccc(NC(=O)NC3CCCCC3)cc2CC1=O,.,.,.,.,.,-10
Cc1ccc(-n2nc3ccc(NC(=O)/C=C/c4ccco4)cc3n2)cc1,-7,-202,6,68*,-58,-12
O=C(N[C@H]1CC[C@@H](CCNS(=O)(=O)c2ccc(Cl)cc2)O[C@@H]1CO)c1cccc(F)c1,.,.,.,15,.,0
CCCCOc1ccc2c(c1)/C(=C(\C(Cl)=C(Cl)Cl)[N+](=O)[O-])N2,-2,21,3,-21,44*,11
COc1ccc(NC(=O)c2cn(-c3ccccc3)nc2-c2ccncc2)cc1,4,-25,19,14,-3,0
CO[C@H]1CN(C)C(=O)c2cc(NC(=O)C3CC3)ccc2OC[C@@H](C)N(C(=O)Cc2ccccn2)C[C@@H]1C,5,.,.,7,.,-7
CCN(CC)C(=S)SSC(=S)N(CC)CC,-14,97*,-3,5,-10,33
SMILES,FN deposit inh,aSyn 5UTR inh,Shn3 3UTR inh,PAX8 inh HTS,LMP1 NFkB inh,EWS-Fli block
CO[C@@H]1CN(C)C(=O)c2cc(NC(=O)C3CC3)ccc2OC[C@H](C)N(Cc2cccnc2)C[C@H]1C,-10,.,.,14,.,-4
CCn1c2ccccc2c2cc(/C=N/NC(=O)c3ccccc3C)ccc21,18,0,26,33,87*,44
C[C@H]1CN([C@@H](C)CO)C(=O)c2cc(NC(=O)Nc3ccccc3)ccc2O[C@@H]1CN(C)C(=O)Nc1ccc(C(F)(F)F)cc1,.,.,.,.,.,16
CCCC#Cc1ccc2c(c1)O[C@@H](CN(C)Cc1ccncc1)[C@@H](C)CN([C@H](C)CO)S2(=O)=O,.,.,.,.,.,7
CC(C)(C)c1nnc(N/N=C/c2cc(Br)ccc2O)n(N)c1=O,14,116*,86*,61*,?,.
Cc1ccc2[nH]c(=O)c(C3C(C#N)=C(N)Oc4c3ccc3cccnc43)cc2c1 (stereo unspecified),3,75*,51,.,22,.
O=C(NC1CC1)c1ccc(-c2nc3ccccc3s2)s1,.,96*,76,.,42*,.
O=C(Nc1cccc(S(=O)(=O)N2CCCCC2)c1)c1ccc([N+](=O)[O-])o1,4,-268,69,76*,-34,42
C[C@H](O)C#Cc1ccc2c(c1)O[C@@H](CN(C)C(=O)c1ccccc1)[C@H](C)CN([C@@H](C)CO)S2(=O)=O,2,.,.,.,.,-4
Cc1ccc(S(=O)(=O)N(C)C[C@@H]2Oc3ccc(NC(=O)Nc4cccc5ccccc45)cc3C(=O)N([C@H](C)CO)C[C@@H]2C)cc1,.,.,.,-7,.,-16
COC1=C(C)C(=O)C2=C(C1=O)C1C3CC4=C(C(=O)C(OC)=C(C)C4=O)C(CNC(=O)C(C)=O)N3C(C#N)C(C2)N1C (stereo unspecified),-4,.,94*,106*,77*,32
Cn1cnc(S(=O)(=O)N[C@@H]2CC[C@H](CC(=O)Nc3ccc(-c4ccccc4)cc3)O[C@@H]2CO)c1,.,.,.,0,.,-7
COc1ccc(C(C[N+](=O)[O-])C2(c3ccc(OC)c(OC)c3)C(=O)c3ccccc3C2=O)cc1 (stereo unspecified),.,-47,95*,.,5,.
Cc1ccc(C(=O)Nc2cccc(C(F)(F)F)c2)cc1Nc1ncnc2nc[nH]c12,1,78*,51,39,44*,6
C[C@H](CO)N1C[C@H](C)[C@@H](CN(C)C)Oc2c(NC(=O)Nc3ccc4c(c3)OCO4)cccc2C1=O,.,.,.,-81,.,-42
O=C(Nc1cccc(Cl)c1)Nc1nnc(CSCCOc2ccc(Cl)cc2)s1,-2,31,67,107*,44*,.
C[C@H]1CN([C@@H](C)CO)C(=O)Cc2cc(NC(=O)Cn3cnnn3)ccc2O[C@@H]1CN(C)Cc1ccc(Cl)c(Cl)c1,-2,.,.,2,.,69*
Cc1ccccc1C(=O)N1CCN(c2ccc(NC(=O)c3ccco3)cc2Cl)CC1,.,47,54,.,51*,.
N#C[C@H]1[C@H](c2ccc(C#Cc3ccccc3F)cc2)[C@H](CO)N1C(=O)C1CCC1,8,.,.,87*,.,66*
Cc1cc(C(=O)CN2C(=O)C(=O)N(Cc3ccco3)C2=O)c(C)n1CCc1ccccc1,10,.,3,32,0,54*
Cc1nc2ccc(CN(C)c3ccc(C(=O)N[C@@H](CCC(=O)O)C(=O)O)s3)cc2c(=O)[nH]1,.,103*,.,.,.,.
O=c1[nH]cnc2c1ncn2C1OC(CO)C(O)C1O (stereo unspecified),3,.,2,-10,4,-12
COc1cc(/C=N/NC(N)=S)cc(Br)c1OCc1ccccc1F,-28,-74,27,70*,-49,.
